Assay results reported in ChEMBL document CHEMBL1134514, “Synthesis of novel gamma-aminobutyric acid (GABA) uptake inhibitors. 5.(1) Preparation and structure-activity studies of tricyclic analogues of known GABA uptake inhibitors” (J Med Chem, 2001).

Columns and labels:
GABA transporter = GABA transporter (Rattus norvegicus, UniProt P31647+P23978+P31646+P48056); experiment: In vitro inhibition of [3H]GABA uptake in rat synaptosomes was determined; format: functional, subcellular, Brain
Procedure, shortened: (§1)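 Rat forebrain homogenized in ice-cold 0.32 M sucrose, spun 10 min at 600 g, 4 °C; pellet resuspended in pH 7.4 phosphate/NaCl/glucose buffer. Synaptosomes (0.1 mg protein) preincubated with test substance 8 min at 30 °C, then [3H]-GABA (0.9 nM final) plus unlabeled GABA (0.9 nM final) for 8 min. Filtration on glass fiber, ice-cold saline washes, scintillation counting. IC50 as mean of two determinations.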

[1] = target: T1, GABA transporter (Mus musculus) (UniProt P31650+P31651+P31649+P31648); experiment: Ratio for ED50 values for inhibition of rotarod to inhibition of DMCM-induced convulsions in mice; format: functional
Procedure, shortened: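 Protective index is the rotarod ED50 divided by the ED50 for inhibiting DMCM (15 mg/kg ip) clonic seizures. Both were measured in mice after ip dosing.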

[2] = target: T1, GABA transporter (Mus musculus); experiment: In vivo anticonvulsant effect measured as inhibition of DMCM -induced seizures in mice after ip administration.; format: functional, organism-based
Procedure, shortened: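 Female NMRI mice given test drug ip 30 min before DMCM 15 mg/kg ip. Observed for 30 min for clonic seizures and death, N = 5-10 per dose. ED50 in mg/kg.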

[3] = target: T1, GABA transporter (Mus musculus); experiment: In vivo anticonvulsant effect measured as rotarod in mice after ip administration; format: functional, organism-based
Procedure, shortened: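 Mice pretrained 2 min on rotarod (6 rpm, 3 cm rod), then dosed ip. On testing, a mouse that fell was placed back on the rod. Testing ended at 10 failures or after 2 min. ED50 in mg/kg.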

Rattus norvegicus [4] = species on record: Rattus norvegicus; experiment: In vitro inhibition of [3H]GABA uptake determined; format: functional; procedure, shortened: as §1
Rattus norvegicus [5] = species on record: Rattus norvegicus; experiment: In vitro inhibition of [3H]GABA uptake in rat synaptosomes was determined; No activity; format: functional, Brain

Structure (SMILES)	IC50 (GABA transporter)	IC50 (Rattus norvegicus [4])	Protective index [1]	ED50 [2]	ED50 [3]	IC50 (Rattus norvegicus [5])
Cl.O=C(O)[C@@H]1CCCN(CCON=C(c2ccccc2)c2ccccc2)C1	0.082 µM					
Cl.O=C(O)[C@@H]1CCCN(CCOCCN(c2ccccc2)c2ccccc2)C1	0.09 µM		1.6			
Cl.O=C(O)[C@@H]1CCCN(CCOCCN2c3ccccc3Oc3ccccc32)C1	14.6 µM					
Cl.O=C(O)[C@@H]1CCCN(CCOCCN2c3ccc(F)cc3CCc3cc(F)ccc32)C1	0.248 µM					
Cl.O=C(O)[C@@H]1CCCN(CCOCCN2c3ccccc3CCc3ccc(Cl)cc32)C1	0.074 µM		> 2	15 mg/kg	> 30 mg/kg	
Cl.O=C(O)C1CCCN(CCOC(c2ccccc2)c2ccccc2)C1 (stereo not drawn)	1.37 µM					
Cl.O=C(O)[C@@H]1CCCN(CCOCCC(c2ccccc2)c2ccccc2)C1	0.055 µM		5.3			
Cl.O=C(O)[C@@H]1CCCN(CCOCCN2c3ccccc3CCc3ccc(F)cc32)C1	0.265 µM					
Cl.O=C(O)[C@@H]1CCCN(CCON=C2c3cc(Cl)ccc3CCc3ccc(Cl)cc32)C1	5.509 µM		1.1	35 mg/kg	40 mg/kg	
Cl.O=C(O)[C@@H]1CCCN(CCOCCN2c3ccccc3Sc3ccc(C(F)(F)F)cc32)C1	0.105 µM		> 1.6	38 mg/kg	> 60 mg/kg	
Cl.O=C(O)C1=CCCN(CCOCCC2c3ccccc3CCc3ccccc32)C1	1.202 µM					
O=C(O)C1CCCN(CCOC2c3ccccc3-c3ccccc32)C1 (stereo not drawn)						Not Active
Cl.O=C(O)[C@@H]1CCCN(CCOCCN2c3cc(Cl)ccc3CCc3ccc(Cl)cc32)C1	0.068 µM		> 2.2	45 mg/kg	> 100 mg/kg	
Cl.O=C(O)[C@@H]1CCCN(CCOCCCN2c3ccccc3CCc3ccccc32)C1	0.696 µM		> 1.2	50 mg/kg	> 60 mg/kg	
Cl.O=C(O)[C@@H]1CCCN(CCOCCN2c3ccccc3CCc3ccccc32)C1	0.184 µM		5.7	15 mg/kg	85 mg/kg	
Cl.O=C(O)[C@@H]1CCCN(CCOCCN2c3ccccc3CCCc3ccccc32)C1	0.851 µM		> 1.5	60 mg/kg		
Cl.O=C(O)[C@@H]1CCCN(CCOCCN2c3ccccc3C=Cc3ccccc32)C1	0.647 µM		> 1	30 mg/kg	> 30 mg/kg	
Cl.O=C(O)[C@H]1CCCN(CCOCCC2c3ccccc3CCc3ccccc32)C1	0.561 µM		> 2.6	23 mg/kg	> 60 mg/kg	
O=C(O)C1CCCN(CCOC2c3ccccc3C=Cc3ccccc32)C1 (stereo not drawn)	2.5 µM					
O=C(O)[C@@H]1CCCN(CCOCCN2c3ccc(Br)cc3CCc3cc(Br)ccc32)C1		1.03 µM				
Cl.O=C(O)C1=CCCN(CCOCCN2c3ccccc3CCc3ccccc32)C1	0.644 µM		2.9	7.3 mg/kg	21 mg/kg	
Cl.O=C(O)CC1CCN(CCOCCN2c3ccccc3CCc3ccccc32)C1 (stereo not drawn)	0.051 µM		3.2	31 mg/kg	100 mg/kg	

Further lines, with some results ahead:

IC50 (GABA transporter)	IC50 (Rattus norvegicus [4])	Structure (SMILES)	Protective index [1]	ED50 [2]	ED50 [3]	IC50 (Rattus norvegicus [5])
	0.087 µM	O=C(O)[C@@H]1CCCN(CCOC=C(c2ccccc2)c2ccccc2)C1				
0.308 µM		Cl.O=C(O)[C@@H]1CCCN(CCOCCN2c3ccccc3Sc3ccccc32)C1	1.8	30 mg/kg	54 mg/kg	
13.6 µM		O=C(O)C1CCCN(CCC=C2c3ccccc3CCc3ccccc32)C1 (stereo not drawn)		> 60 mg/kg	> 60 mg/kg	
0.77 µM		Cl.O=C(O)[C@H]1CCCN(CCOCC=C2c3ccccc3CCc3ccccc32)C1	> 3.3	30 mg/kg	> 100 mg/kg	
2.495 µM		Cl.O=C(O)[C@H]1CCCN(CCOC/C=C2\c3ccccc3CCc3ccc(Cl)cc32)C1	> 1.2	50 mg/kg	> 60 mg/kg	
	2.18 µM	O=C(O)[C@@H]1CCCN(CCOC=C2c3ccccc3CCc3ccccc32)C1				
1.161 µM		Cl.O=C(O)[C@@H]1CCCN(CCON=C2c3ccccc3CCc3ccccc32)C1	> 3.3	30 mg/kg	> 100 mg/kg	
2.018 µM		O=C(O)[C@@H]1CCCN(CCC=C2c3ccccc3-c3ccccc32)C1				
0.46 µM		Cl.O=C(O)[C@@H]1CCCN(CCCOCC=C2c3ccccc3CCc3ccccc32)C1	> 2.5	60 mg/kg	> 150 mg/kg	
> 40 µM		Cl.O=C(O)[C@@H]1CCCN(CCOCCn2c3ccccc3c3ccccc32)C1				
